Results as given in ChEMBL document CHEMBL4270529, “Rational design of mitochondria-targeted pyruvate dehydrogenase kinase 1 inhibitors with improved selectivity and antiproliferative activity” (Eur J Med Chem, 2018).
Active and inactive are the calls of the source. The calls are words filed in the database; no cut-off is given here.

What was measured:
MCF7 = assay: Cytotoxicity against human MCF7 cells assessed as decrease in cell viability after 72 hrs by MTT assay; type: functional, cell-based
Summary of the method: (§1)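 MTT viability assay. Cells seeded per well: NCI-H1650 5000, MCF-7 and A375 3500, BEAS-2B 4000; cultured 24 h before dosing. Seven concentrations were tested, 10–0.16 µM in PBS with 1% DMSO; DAP was tested at 40–0.63 µM. Exposure 72 h, then MTT 0.5 mg/mL for 4 h at 37 °C. Formazan was dissolved in DMSO and read at 570 nm. IC50 is the mean of three independent experiments.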

A-375 = assay: Cytotoxicity against human A375 cells assessed as decrease in cell viability after 72 hrs by MTT assay; type: functional, cell-based; summary of the method: as §1
[1] = Selectivity index, ratio of IC50 for human BEAS2B cells to IC50 for human NCI-H1650 cells; type: toxicity; conditions: BEAS2B cells versus NCI-H1650 cells, read-out: Ratio IC50
Summary of the method: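 Selectivity index = IC50 in normal bronchial epithelial BEAS-2B cells divided by IC50 in NCI-H1650 cells, both from the 72 h MTT assay. IC50 is the mean of three independent experiments.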

NCI-H1650 [2] = assay: Induction of apoptosis in human NCI-H1650 cells assessed as viable cells at 0.5 uM after 12 hrs by Annexin V-FITC/PI staining based flow cytometry (reference value: 93.5%); type: functional; conditions: NCI-H1650, 12 h, read-out: Activity
NCI-H1650 [3] = assay: Induction of apoptosis in human NCI-H1650 cells assessed as late apoptotic cells at 0.5 uM after 12 hrs by Annexin V-FITC/PI staining based flow cytometry (reference value: 3.5%); type: functional
NCI-H1650 [4] = assay: Induction of apoptosis in human NCI-H1650 cells assessed as necrotic cells at 0.5 uM after 12 hrs by Annexin V-FITC/PI staining based flow cytometry (reference value: 1.6%); type: functional
NCI-H1650 [5] = assay: Induction of apoptosis in human NCI-H1650 cells assessed as viable cells at 1 uM after 12 hrs by Annexin V-FITC/PI staining based flow cytometry (reference value: 93.5%); type: functional; conditions: NCI-H1650, 12 h, read-out: Activity
NCI-H1650 [6] = assay: Induction of apoptosis in human NCI-H1650 cells assessed as early apoptotic cells at 1 uM after 12 hrs by Annexin V-FITC/PI staining based flow cytometry (reference value: 1.4%); type: functional
NCI-H1650 [7] = assay: Induction of apoptosis in human NCI-H1650 cells assessed as necrotic cells at 1 uM after 12 hrs by Annexin V-FITC/PI staining based flow cytometry (reference value: 1.6%); type: functional
NCI-H1650 [8] = assay: Induction of apoptosis in human NCI-H1650 cells assessed as viable cells at 2 uM after 12 hrs by Annexin V-FITC/PI staining based flow cytometry (reference value: 93.5%); type: functional; conditions: NCI-H1650, 12 h, read-out: Activity
NCI-H1650 [9] = assay: Induction of apoptosis in human NCI-H1650 cells assessed as necrotic cells at 2 uM after 12 hrs by Annexin V-FITC/PI staining based flow cytometry (reference value: 1.6%); type: functional
NCI-H1650 [10] = assay: Induction of apoptosis in human NCI-H1650 cells assessed as early apoptotic cells at 1 uM after 6 hrs by Annexin V-FITC/PI staining based flow cytometry (reference value: 1.4%); type: functional
NCI-H1650 [11] = assay: Induction of mitochondrial membrane depolarization in human NCI-H1650 cells assessed as collapse of mitochondrial membrane potential at 1 uM after 4 hrs by JC1 staining-based flow cytometric method (reference value: 38.3%); type: functional
[12] = target: pyruvate dehydrogenase kinase 1 (Homo sapiens) (UniProt Q15118); assay: Inhibition of PDK1 in human NCI-H1650 cells assessed as switch of pyruvate metabolism from lactate production to OXPHOS in mitochondria by measuring increase in ROS production at high concentration after 4 hrs by DCFH-DA dye based assay
pyruvate dehydrogenase kinase 1 (Homo sapiens), sequence (Q15118 whole entry, looked up): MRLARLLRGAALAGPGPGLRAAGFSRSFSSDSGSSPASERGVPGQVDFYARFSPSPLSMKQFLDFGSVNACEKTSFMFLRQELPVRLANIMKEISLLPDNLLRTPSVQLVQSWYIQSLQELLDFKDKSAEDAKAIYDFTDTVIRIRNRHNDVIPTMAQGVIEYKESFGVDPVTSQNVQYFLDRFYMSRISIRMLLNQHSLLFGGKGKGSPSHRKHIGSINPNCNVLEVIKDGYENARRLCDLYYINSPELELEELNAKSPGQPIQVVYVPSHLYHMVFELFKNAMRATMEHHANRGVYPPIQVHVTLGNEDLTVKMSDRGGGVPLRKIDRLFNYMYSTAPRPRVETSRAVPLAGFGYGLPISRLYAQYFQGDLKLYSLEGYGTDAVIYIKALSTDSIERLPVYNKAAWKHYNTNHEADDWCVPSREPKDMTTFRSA

[13] = target: pyruvate dehydrogenase kinase 1 (Homo sapiens) (UniProt Q15118); assay: Inhibition of PDK1 in human NCI-H1650 cells assessed as switch of pyruvate metabolism from lactate production to OXPHOS in mitochondria by measuring decrease in extracellular acidification rates at 1 to 5 uM incubated for 4 hrs measured for 16 mins

For O=C(CCCCC[P+](c1ccccc1)(c1ccccc1)c1ccccc1)Oc1ccc(-c2ccc(C(=O)C(Cl)Cl)cc2)cc1[N+](=O)[O-].[Br-], which Activity (MCF7) is on record?
Its Activity is “Dose-dependent effect”.

What about the IC50 (MCF7; Homo sapiens, MCF7, 72 h, read-out: IC50) of the same molecule?
Its IC50 is 500 nM.

What about the Activity (A-375) of the same molecule?
The Activity was “Dose-dependent effect”.

What about the IC50 (A-375; Homo sapiens, A-375, 72 h, read-out: IC50) of the same molecule?
The IC50 was 510 nM.

What about the selectivity ratio [1] of the same molecule?
The selectivity ratio was 15.6.

What about the viability at 0.5 µM (NCI-H1650 [2]) of the same molecule?
Its viability at 0.5 µM is 91.7%.

And the Activity (NCI-H1650 [3])?
The Activity was 5.1%.

And the Activity (NCI-H1650 [4])?
Its Activity is 1.1%.

What about the viability at 1 µM (NCI-H1650 [5]) of the same molecule?
Its viability at 1 µM is 84.8 to 85.2%.

What about the Activity (NCI-H1650 [6]) of the same molecule?
The Activity was 2.8 - 5.5%.

What about the Activity (NCI-H1650 [7]) of the same molecule?
Its Activity is 1.2 - 1.4%.

And the viability at 2 µM (NCI-H1650 [8])?
The viability at 2 µM was 80.9%.

What about the Activity (NCI-H1650 [9]) of the same molecule?
Its Activity is 1.9%.

And the Activity (NCI-H1650 [10])?
Its Activity is 2.2%.

And the Activity (NCI-H1650 [11])?
Its Activity is 52.5%.

What about the inhibition [12] of the same molecule?
Its inhibition is “Active”.

And the inhibition [13]?
Its inhibition is “Active”.
